Measurements reported in ChEMBL document CHEMBL5678801, “A benzothiophene inhibitor of mitogen-activated protein kinase-activated protein kinase 2 inhibits tumor necrosis factor alpha production and has oral anti-inflammatory efficacy in acute and chronic models of inflammation” (J Pharmacol Exp Ther, 2010).

What was measured:
[1] = target: T1, Serine/threonine-protein kinase BRSK1 (Homo sapiens, UniProt Q8TDC3); assay: Inhibition of BrSK1 (unknown origin)
T1 sequence (Q8TDC3 whole entry): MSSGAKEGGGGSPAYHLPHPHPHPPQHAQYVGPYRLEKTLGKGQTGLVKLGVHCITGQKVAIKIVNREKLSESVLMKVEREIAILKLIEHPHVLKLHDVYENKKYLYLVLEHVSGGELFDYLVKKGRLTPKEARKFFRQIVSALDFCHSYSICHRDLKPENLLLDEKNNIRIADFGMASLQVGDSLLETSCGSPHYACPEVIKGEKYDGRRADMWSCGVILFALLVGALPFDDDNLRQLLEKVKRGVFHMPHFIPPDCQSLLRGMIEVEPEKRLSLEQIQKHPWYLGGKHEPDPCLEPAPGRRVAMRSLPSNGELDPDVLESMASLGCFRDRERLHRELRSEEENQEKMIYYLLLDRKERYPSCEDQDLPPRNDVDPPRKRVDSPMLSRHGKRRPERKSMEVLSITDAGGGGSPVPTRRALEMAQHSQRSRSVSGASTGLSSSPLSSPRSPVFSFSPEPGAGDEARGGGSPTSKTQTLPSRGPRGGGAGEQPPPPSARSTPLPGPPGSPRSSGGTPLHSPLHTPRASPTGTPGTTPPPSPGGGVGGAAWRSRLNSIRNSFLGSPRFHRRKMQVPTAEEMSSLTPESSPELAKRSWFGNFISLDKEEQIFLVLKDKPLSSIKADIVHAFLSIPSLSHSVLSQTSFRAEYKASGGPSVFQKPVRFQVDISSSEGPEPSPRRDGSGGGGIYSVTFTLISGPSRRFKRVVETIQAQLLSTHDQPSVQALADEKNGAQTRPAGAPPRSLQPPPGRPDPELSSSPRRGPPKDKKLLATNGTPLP
Method in brief: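 Selectivity profiling began with a 200-kinase screen at 1 μM compound; kinases above 50% inhibition were then titrated for IC50. MgATP was fixed at each enzyme's Km(app). Buffer was 20 mM HEPES pH 7.5 with 10 mM MgCl2, 1 mM DTT, 0.01% BSA and 0.0005% Tween-20. Endpoint reactions were stopped in the linear phase with 30 mM EDTA.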

[2] = target: T2, Serine/threonine-protein kinase 17A (Homo sapiens, UniProt Q9UEE5); assay: Inhibition of DRAK1 (unknown origin)
T2 sequence (Q9UEE5 whole entry): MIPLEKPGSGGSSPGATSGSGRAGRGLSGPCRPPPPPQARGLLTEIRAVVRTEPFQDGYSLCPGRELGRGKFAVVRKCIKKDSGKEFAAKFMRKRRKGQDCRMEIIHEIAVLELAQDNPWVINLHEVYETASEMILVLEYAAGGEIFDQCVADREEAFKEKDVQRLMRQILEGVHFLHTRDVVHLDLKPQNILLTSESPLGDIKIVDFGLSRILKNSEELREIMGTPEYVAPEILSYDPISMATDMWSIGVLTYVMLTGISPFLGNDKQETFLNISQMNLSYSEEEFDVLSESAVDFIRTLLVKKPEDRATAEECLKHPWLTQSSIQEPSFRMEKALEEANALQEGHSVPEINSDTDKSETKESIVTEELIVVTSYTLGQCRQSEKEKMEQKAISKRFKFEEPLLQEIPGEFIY
Method in brief: (§1)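 Kinase panel: 200 kinases were first screened at 1 μM inhibitor for percent inhibition. Those above 50% inhibition were then titrated for IC50. MgATP was fixed at the Km(app) determined for each enzyme.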

[3] = target: T3, Tyrosine-protein kinase Mer (Homo sapiens, UniProt Q12866); assay: Inhibition of Mer (unknown origin); method in brief: as §1
T3 sequence (Q12866 whole entry): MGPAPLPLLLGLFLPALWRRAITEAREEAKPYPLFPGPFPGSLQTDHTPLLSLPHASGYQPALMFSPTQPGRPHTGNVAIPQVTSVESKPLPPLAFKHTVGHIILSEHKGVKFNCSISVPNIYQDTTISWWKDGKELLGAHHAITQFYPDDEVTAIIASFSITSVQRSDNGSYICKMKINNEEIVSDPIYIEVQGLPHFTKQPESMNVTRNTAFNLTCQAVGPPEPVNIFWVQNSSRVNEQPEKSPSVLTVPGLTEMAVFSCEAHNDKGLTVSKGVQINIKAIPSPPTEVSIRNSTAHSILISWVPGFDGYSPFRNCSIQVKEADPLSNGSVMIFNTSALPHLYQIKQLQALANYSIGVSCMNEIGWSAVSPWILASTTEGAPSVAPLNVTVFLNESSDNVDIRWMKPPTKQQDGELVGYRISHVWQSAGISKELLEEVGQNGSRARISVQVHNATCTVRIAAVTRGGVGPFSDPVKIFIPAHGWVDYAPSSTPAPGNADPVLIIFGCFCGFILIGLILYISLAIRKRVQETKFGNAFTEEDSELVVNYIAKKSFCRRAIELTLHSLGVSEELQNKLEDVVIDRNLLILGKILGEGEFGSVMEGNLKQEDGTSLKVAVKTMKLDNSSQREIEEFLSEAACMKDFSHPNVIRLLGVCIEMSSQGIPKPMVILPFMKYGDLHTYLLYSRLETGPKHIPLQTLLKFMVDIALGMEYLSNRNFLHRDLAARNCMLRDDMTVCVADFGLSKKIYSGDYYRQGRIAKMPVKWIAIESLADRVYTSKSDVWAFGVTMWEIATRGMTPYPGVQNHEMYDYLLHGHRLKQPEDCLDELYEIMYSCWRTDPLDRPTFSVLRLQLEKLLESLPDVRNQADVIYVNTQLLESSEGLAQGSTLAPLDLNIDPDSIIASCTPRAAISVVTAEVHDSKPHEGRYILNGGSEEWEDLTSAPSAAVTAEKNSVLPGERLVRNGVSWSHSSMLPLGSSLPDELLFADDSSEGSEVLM

[4] = Cytotoxicity against human PBMC cells assessed as reduction in cell viability at upto 20 uM; assay type: toxicity, cell-based

IC50 [1]: 0.187 µM
IC50 [2]: 0.071 µM
IC50 [3]: 0.076 µM
Compound: Cc1ccc(-c2ccc3c(ccc4sc5c(c43)NC[C@@H](C)NC5=O)n2)cn1
Activity [4]: Non-Toxic
